Test results published in ChEMBL document CHEMBL1156489, “Small molecule receptor agonists and antagonists of CCR3 provide insight into mechanisms of chemokine receptor activation” (J Biol Chem, 2007).
Where a chain is given by its changes, count along the chain named. Calls of active or inactive are those of the source. No cut-off for these calls is given here.

What was measured:
[1] = target: T1, C-C chemokine receptor type 3 (Homo sapiens) (UniProt P51677); assay: Agonist activity at human recombinant CCR3 expressed in eosinophils; format: functional
T1 sequence (whole entry): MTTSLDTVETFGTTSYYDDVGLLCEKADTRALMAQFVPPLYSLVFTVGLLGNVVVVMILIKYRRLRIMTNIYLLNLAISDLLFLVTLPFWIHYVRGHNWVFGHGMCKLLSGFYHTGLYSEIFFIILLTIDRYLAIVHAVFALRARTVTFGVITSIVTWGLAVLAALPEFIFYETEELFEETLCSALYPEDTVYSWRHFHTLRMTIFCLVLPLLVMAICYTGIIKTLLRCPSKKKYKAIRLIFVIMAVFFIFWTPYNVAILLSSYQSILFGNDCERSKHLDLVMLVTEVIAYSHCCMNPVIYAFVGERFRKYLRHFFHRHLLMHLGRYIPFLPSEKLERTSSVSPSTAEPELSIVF
Procedure, shortened: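 Gated autofluorescence forward scatter (shape change) assay. Granulocytes from healthy-donor blood were isolated on plasma/Percoll gradients and pre-incubated at 5×10^6 cells/ml for 30 min at room temperature in GAFS buffer (PBS, 0.9 mM CaCl2, 0.5 mM MgCl2, 10 mM HEPES, 10 mM glucose, 0.1% BSA). Cells were exposed to varying compound concentrations for 4 min at 37°C, chilled, fixed and read by flow cytometry.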

[2] = target: T1, C-C chemokine receptor type 3 (Homo sapiens); assay: Agonist activity at human recombinant CCR3 expressed in mouse L1.2 cells assessed as induction of chemotaxis; format: functional, cell-based
Procedure, shortened: (§1)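 L1.2 cells transfected with CCR3 (stable line kept in 1 mg/ml G-418, or transient electroporation at 1 μg DNA/1 × 10^6 cells, then overnight 10 mM sodium butyrate). Duplicate agonist concentrations in RPMI/0.1% BSA were placed in the lower wells and 2 × 10^5 cells on the upper filter (5 μm pores). After 5 h at 37°C, 5% CO2, migrated cells were counted by hemocytometer and expressed as % migrating.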

[3] = target: T1, C-C chemokine receptor type 3 (Homo sapiens); assay: Reduction of human recombinant CCR3 expression in mouse L1.2 cells relative to control; format: cell-based; design: scale not given: the % may be the effect or the level left
Procedure, shortened: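 In duplicate, 1 × 10^6 CCR3-L1.2 cells in ice-cold medium were warmed to 37°C for 20 min, then given stimulus (100 nM CCL11 or 10 μM compound) for 20 min; ice-held tubes and a buffer tube served as controls. Surface CCR3 was measured by anti-CCR3 flow cytometry as mean fluorescence minus isotype, expressed as % of buffer-treated cells.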

[4] = tested on: T2, C-C chemokine receptor type 3 (Homo sapiens), P51677 [Y41A]; assay: Agonist activity at human recombinant CCR3 Y41A mutant expressed in mouse L1.2 cells assessed as induction of chemotaxis; format: functional, cell-based; procedure, shortened: as §1
T2 sequence (whole entry): T1 sequence (whole entry) with Y41A

[5] = tested on: T3, C-C chemokine receptor type 3 (Homo sapiens), P51677 [Y113A]; assay: Agonist activity at human recombinant CCR3 Y113A mutant expressed in mouse L1.2 cells assessed as induction of chemotaxis; format: functional, cell-based; procedure, shortened: as §1
T3 sequence (whole entry): T1 sequence (whole entry) with Y113A

[6] = tested on: T4, C-C chemokine receptor type 3 (Homo sapiens), P51677 [E287Q]; assay: Agonist activity at human recombinant CCR3 E287Q mutant expressed in mouse L1.2 cells assessed as induction of chemotaxis; format: functional, cell-based; procedure, shortened: as §1
T4 sequence (whole entry): T1 sequence (whole entry) with E287Q

[7] = target: T1, C-C chemokine receptor type 3 (Homo sapiens); assay: Agonist activity at human recombinant CCR3 expressed in mouse L1.2 cells assessed as receptor internalization at 10 uM after 20 mins by flow cytometry

O=C(Cc1cccc2occc12)Nc1cc[n+](CCCc2ccccc2)c(Br)c1
Activity [1]: Dose-dependent effect | Activity [2]: Dose-dependent effect | Activity [3]: 59.4% | Activity [4]: inactive | Activity [5]: inactive | Activity [6]: inactive | Activity [7]: Active
